From ChEMBL document CHEMBL4251594, “Design and synthesis of sulfonamidophenylethylureas as novel cardiac myosin activator” (Eur J Med Chem, 2018)

Experiments:
[1] = species on record: Bos taurus; assay: Activation of actin-stimulated bovine cardiac myosin S1 fragment ATPase activity in sarcomere at 10 uM after 10 mins by spectrophotometric analysis relative to control
[2] = species on record: Oryctolagus cuniculus; assay: Activation of actin-stimulated rabbit skeletal muscle myosin S1 fragment ATPase activity at 100 uM after 10 mins by spectrophotometric analysis relative to control
[3] = species on record: Gallus gallus; assay: Activation of actin-stimulated chicken gizzard smooth muscle myosin S1 fragment ATPase activity at 100 uM after 10 mins by spectrophotometric analysis relative to control
[4] = test system: Rattus norvegicus; assay: Positive inotropic activity in Sprague-Dawley rat heart assessed as increase in left ventricle fractional shortening at 2 to 16 ug/kg/min infused for 3 mins by echocardiographic analysis; assay type: functional
Method in brief: (§1)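 Seven-week-old male Sprague-Dawley rats; dosing via internal jugular vein central line, infused at 0, 2, 4, 8 and 16 µg/kg/min for 3 minutes from a 40 µg/mL final solution (concentration checked by HPLC against three standards). M-mode echocardiography at baseline and 16 µg/kg/min with a 25 MHz transducer; percent rise in LV fractional shortening and ejection fraction.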

[5] = test system: Cardiac muscle cell; assay: Positive inotropic activity in Sprague-Dawley rat ventricular myocytes assessed as change in ventricular cell contractility by measuring cell shortening at 5 uM; assay type: functional
[6] = test system: Rattus norvegicus; assay: Positive inotropic activity in Sprague-Dawley rat heart assessed as increase in ejection fraction at 2 to 16 ug/kg/min infused for 3 mins by echocardiographic analysis; assay type: functional; method in brief: as §1
[7] = Aqueous solubility of the compound in water; assay type: physicochemical; settings: buffer
[8] = test system: Cardiac muscle cell; assay: Positive inotropic activity in Sprague-Dawley rat ventricular myocytes assessed as change in ventricular cell contractility by measuring cell shortening at 1 uM; assay type: functional

CN(C)S(=O)(=O)c1ccc(C2CCN(C(=O)NCCc3ccccc3)CC2)cc1
Activity [1]: 32.6%

CN(C)S(=O)(=O)c1ccc(CCCNC(=O)NCc2ccccc2)cc1
Activity [1]: 20.8%

COc1ccc(CCNC(=O)NCCCc2ccccc2)cc1
Activity [1]: 40%

Cc1ccc2c(c1)C(=O)[C@]1(O)CCN(c3ccccc3)C1=N2
Activity [2]: -50.7%
Activity [3]: -35.7%

CC(C)N(CCc1ccc(S(=O)(=O)N(C)C)cc1)C(=O)NCCCc1ccccc1
Activity [1]: 38.1%

CN(C)S(=O)(=O)c1ccc(CCNC(=O)NCCCc2ccccc2)cc1
Activity [4]: 17.62%
Activity [2]: -3.8%
Activity [3]: -1.9%
Activity [5]: 47.9%
Activity [6]: 11.55%
Activity [1]: 91.6%

O=C(NCCCc1ccccc1)NCCc1ccc(Cl)cc1
Activity [1]: 31%

O=C(NCCCc1ccccc1)NCCc1ccccc1F
Activity [4]: 12.52%
Activity [6]: 8.76%
Activity [1]: 65.4%

COc1ccc(S(N)(=O)=O)c(CCNC(=O)NCCCc2ccccc2)c1
Activity [1]: 29.4%

CN(C)c1ccc(CCNC(=O)NCCCc2ccccc2)cc1
Activity [1]: 45.3%

COc1ccc(CNC(=O)NCCCc2ccccc2)cc1OC
Activity [1]: 38.8%

COc1ccc(CCCNC(=O)NCCc2ccc(OC)c(OC)c2)cc1
Activity [1]: 38.4%

NS(=O)(=O)c1ccc(CCNC(=O)NCCCc2ccc(F)cc2)cc1
Activity [1]: 19.1%

CN(CCCc1ccccc1)C(=O)N(C)CCc1ccc(S(=O)(=O)N(C)C)cc1
Activity [4]: 0.46%
Activity [6]: 0.27%
Activity [1]: 69%

NS(=O)(=O)c1ccc(CNC(=O)NCCCc2ccccc2)cc1
Activity [1]: 39.6%

NS(=O)(=O)c1ccc(CCNC(=O)NCCCc2ccc(Cl)cc2)cc1
Activity [1]: 37.9%

CN(CCCc1ccccc1)C(=O)NCCc1ccc(S(=O)(=O)N(C)C)cc1
Activity [4]: 23.19%
Activity [6]: 15.47%
Activity [1]: 47.6%

Cc1ccc(CCNC(=O)NCCCc2ccccc2)cc1
solubility [7]: Insoluble
Activity [1]: 73.8%

COc1cccc(CCNC(=O)NCCCc2ccccc2)c1
Activity [1]: 35%

O=C(NCCCc1ccccc1)NCCc1ccccc1
Activity [4]: 18.9%
Activity [2]: -2.1%
Activity [3]: -4.7%
Activity [5]: 20.8%
Activity [6]: 12.15%
Activity [1]: 51.1%

COc1ccc(CNC(=O)NCCCc2ccccc2)cc1
Activity [1]: 25.4%

O=C(NCCCc1ccccc1)NCCc1ccc(C(=O)O)cc1
Activity [1]: 40.6%

CCN(CCCc1ccccc1)C(=O)N(CC)CCc1ccc(S(=O)(=O)N(C)C)cc1
Activity [1]: 30.3%

COc1ccc(CCCNC(=O)NCc2ccccc2)cc1
Activity [1]: 30.5%

O=C(NCCCc1ccc(F)cc1)NCc1ccccc1
Activity [1]: 9.5%

CC(C)N(CCc1ccc(S(=O)(=O)N(C)C)cc1)C(=O)N(C)CCCc1ccccc1
Activity [1]: 40.6%

CN(C)S(=O)(=O)c1ccc(CNC(=O)NCCCc2ccccc2)cc1
Activity [1]: 34.5%

NS(=O)(=O)c1ccc(CCNC(=O)NCCCCc2ccccc2)cc1
Activity [1]: 36.6%

COC(=O)N1CCN(Cc2cccc(NC(=O)Nc3ccc(C)nc3)c2F)CC1 [OMECAMTIV MECARBIL]
Activity [4]: 20.32%
Activity [2]: 2.8%
Activity [3]: -5.5%
Activity [8]: 33.8%
Activity [6]: 13.35%
Activity [1]: 58%

COc1ccc(CCCNC(=O)NCCc2ccc(S(N)(=O)=O)cc2)cc1
Activity [1]: 34.8%

COc1ccc(CCNC(=O)NCCCc2ccccc2)cc1OC
Activity [4]: 23.97%
Activity [2]: -2.4%
Activity [3]: 4.3%
Activity [5]: 22.2%
Activity [6]: 15.87%
Activity [1]: 122%

CC(C)c1ccc(CCNC(=O)NCCCc2ccccc2)cc1
Activity [1]: 33.3%

COc1ccccc1CCNC(=O)NCCCc1ccccc1
Activity [4]: 20.47%
Activity [2]: 3.5%
Activity [3]: 5.3%
Activity [5]: 19.7%
Activity [6]: 13.58%
Activity [1]: 95.1%

CCN(CCc1ccc(S(=O)(=O)N(C)C)cc1)C(=O)NCCCc1ccccc1
Activity [1]: 39.5%

CN(CCc1ccc(S(=O)(=O)N(C)C)cc1)C(=O)NCCCc1ccccc1
Activity [4]: 38.96%
Activity [6]: 24.19%
Activity [1]: 52.3%

O=C(NCCCc1ccccc1)NCc1ccccc1
Activity [4]: 30.04%
Activity [2]: 1.4%
Activity [3]: -3.7%
Activity [5]: 25.3%
Activity [6]: 18.27%
Activity [1]: 53.3%

O=C(NCCCc1ccccc1)NCCc1ccc(Cl)cc1Cl
Activity [1]: 37.3%

Nc1ccc(CCNC(=O)NCCCc2ccccc2)cc1
Activity [4]: 6.37%
Activity [6]: 4.16%
Activity [1]: 55.2%

CN(C)S(=O)(=O)c1ccc(CNC(=O)N2CCC(c3ccccc3)CC2)cc1
Activity [1]: 27.6%

O=C(NCCCc1ccccc1)NCCc1ccc([N+](=O)[O-])cc1
Activity [1]: 56.2%

CN(C)S(=O)(=O)c1ccc(C2CCN(C(=O)NCCCc3ccccc3)CC2)cc1
Activity [1]: 85.1%

NS(=O)(=O)c1ccc(CCNC(=O)NCCCc2ccccc2)cc1
Activity [4]: 11.24%
Activity [6]: 7.23%
Activity [1]: 41.9%

COc1ccc(CCNC(=O)NCCCCc2ccccc2)cc1OC
Activity [1]: 32.5%

O=C(NCCCc1ccccc1)NCCc1ccc(F)cc1
Activity [1]: 38.6%

CN(C)S(=O)(=O)c1ccc(CCNC(=O)NCCCc2ccc(F)cc2)cc1
Activity [1]: 20.6%

CN(C)S(=O)(=O)c1ccc(CCNC(=O)N2CCC(c3ccccc3)CC2)cc1
Activity [1]: 40.7%

NS(=O)(=O)c1ccc(NC(=O)NCCCc2ccccc2)cc1
Activity [1]: 31.8%

CN(C)S(=O)(=O)c1ccc(C2CCN(C(=O)NCc3ccccc3)CC2)cc1
Activity [1]: 36.9%
